From ChEMBL document CHEMBL1926556, “Synthesis and biological activities of 2-[(heteroaryl)methyl]imidazolines” (Bioorg Med Chem, 2012)

Tests used:
[1] = molecular target: T1, Alpha-2A adrenergic receptor (Homo sapiens) (UniProt P08913); experiment: Agonist activity at human adrenoceptor alpha2A expressed in CHOK1 cells assessed as stimulation of agonist-induced [35S]GTPgammaS binding by scintillation counting assay relative to noradrenaline; format: functional, cell-based; conditions: CHO-K1
T1 sequence (whole entry): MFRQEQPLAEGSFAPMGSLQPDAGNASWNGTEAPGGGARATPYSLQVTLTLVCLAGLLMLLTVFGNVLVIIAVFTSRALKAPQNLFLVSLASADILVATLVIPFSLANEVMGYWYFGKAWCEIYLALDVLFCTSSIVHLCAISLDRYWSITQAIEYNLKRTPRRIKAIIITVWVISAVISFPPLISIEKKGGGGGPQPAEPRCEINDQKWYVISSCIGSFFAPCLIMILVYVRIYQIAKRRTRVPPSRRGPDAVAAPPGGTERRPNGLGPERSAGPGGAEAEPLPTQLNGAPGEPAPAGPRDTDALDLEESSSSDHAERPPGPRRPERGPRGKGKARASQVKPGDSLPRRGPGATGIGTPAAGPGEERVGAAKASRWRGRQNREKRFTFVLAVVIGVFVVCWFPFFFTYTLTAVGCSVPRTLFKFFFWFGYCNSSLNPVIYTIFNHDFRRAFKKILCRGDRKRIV
How it was run: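 Membranes from CHO-K1 cells stably expressing human α2A-adrenoceptor; 5 µg protein incubated with serial dilutions of agonist and 0.1 nM [35S]GTPγS in Tris buffer pH 7.4 with 1 µM GDP, MgCl2, NaCl, 30 min at RT. Filtered and counted by scintillation. EC50 and intrinsic activity relative to noradrenaline; means from 3 independent experiments.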

Nischarin = Nischarin (Rattus norvegicus, UniProt Q4G017); experiment: Displacement of [3H]clonidine from imidazoline I1 receptor in Sprague-Dawley rat kidney membranes after 45 mins by scintillation counting; format: cell membranes, Membrane
How it was run: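 Crude P2 membranes from male Sprague–Dawley rat kidney, 0.2–0.5 mg protein. […] Specific binding defined by 10 µM rilmenidine. 11 concentrations from 0.01 to 100 µM, 50 mM Tris-HCl pH 7.4, 45 min at RT. Filtration and scintillation counting; IC50.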

[2] = Displacement of [3H]BFI from imidazoline I2 receptor in Sprague-Dawley rat brain membranes after 45 mins by scintillation counting; format: cell membranes, Membrane
How it was run: (§1)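 Crude P2 membranes from male Sprague–Dawley rat brain (250–280 g), 0.2–0.3 mg protein. Radioligand 1 nM: [3H]2BFI for I2, [3H]prazosin for α1, [3H]RX821002 for α2. Non-specific binding defined by 10 µM BU224 (I2), 10 µM phenylephrine (α1) or 10 µM rauwolscine (α2). 11 concentrations from 0.01 nM to 100 µM, triplicate, 45 min at RT. Filtration and scintillation counting; Ki by Cheng–Prusoff.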

[3] = molecular target: T2, Alpha-2A adrenergic receptor (Homo sapiens, UniProt P08913); experiment: Agonist activity at human adrenoceptor alpha2A expressed in CHOK1 cells assessed as stimulation of agonist-induced [35S]GTPgammaS binding by scintillation counting; format: functional, cell-based, CHO-K1
T2 sequence (P08913 whole entry): T1 sequence (whole entry)
How it was run: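 Membranes from CHO-K1 cells stably expressing human α2A-adrenoceptor; 5 µg protein incubated with serial dilutions of agonist and 0.1 nM [35S]GTPγS in Tris buffer pH 7.4 with 1 µM GDP, MgCl2, NaCl, 30 min at RT. Filtered and counted by scintillation.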

[4] = molecular target: T3, Adrenergic receptor alpha-2 (Rattus norvegicus, UniProt P22086+P19328+P22909); experiment: Displacement of […] from adrenoceptor alpha2 in Sprague-Dawley rat brain membranes after 45 mins by scintillation counting; format: cell membranes, Membrane; how it was run: as §1
T3 sequence (P22086 whole entry): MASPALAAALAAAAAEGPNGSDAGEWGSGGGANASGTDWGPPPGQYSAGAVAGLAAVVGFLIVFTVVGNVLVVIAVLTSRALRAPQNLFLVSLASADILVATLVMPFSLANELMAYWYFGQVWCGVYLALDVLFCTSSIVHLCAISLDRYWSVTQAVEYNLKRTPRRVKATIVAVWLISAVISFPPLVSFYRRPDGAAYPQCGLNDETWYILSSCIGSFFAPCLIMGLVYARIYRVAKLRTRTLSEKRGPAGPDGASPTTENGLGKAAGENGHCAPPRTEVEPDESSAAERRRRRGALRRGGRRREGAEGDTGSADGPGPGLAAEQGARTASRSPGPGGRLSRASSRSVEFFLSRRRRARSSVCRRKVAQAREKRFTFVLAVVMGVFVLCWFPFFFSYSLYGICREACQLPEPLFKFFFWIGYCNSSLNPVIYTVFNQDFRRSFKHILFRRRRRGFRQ
T3 sequence (P19328 whole entry): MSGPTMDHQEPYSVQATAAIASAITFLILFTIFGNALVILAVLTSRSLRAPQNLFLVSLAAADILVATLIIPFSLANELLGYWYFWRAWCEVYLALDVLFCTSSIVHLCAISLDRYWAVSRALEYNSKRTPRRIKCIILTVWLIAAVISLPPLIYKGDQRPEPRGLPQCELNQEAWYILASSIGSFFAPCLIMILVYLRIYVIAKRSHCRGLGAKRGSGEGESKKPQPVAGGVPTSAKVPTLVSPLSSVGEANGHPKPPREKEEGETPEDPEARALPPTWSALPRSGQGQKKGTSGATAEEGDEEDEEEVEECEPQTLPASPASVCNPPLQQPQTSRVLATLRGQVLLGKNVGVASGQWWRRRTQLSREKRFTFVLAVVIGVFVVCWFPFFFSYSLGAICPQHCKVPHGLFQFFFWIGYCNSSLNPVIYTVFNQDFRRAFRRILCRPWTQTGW
T3 sequence (P22909 whole entry): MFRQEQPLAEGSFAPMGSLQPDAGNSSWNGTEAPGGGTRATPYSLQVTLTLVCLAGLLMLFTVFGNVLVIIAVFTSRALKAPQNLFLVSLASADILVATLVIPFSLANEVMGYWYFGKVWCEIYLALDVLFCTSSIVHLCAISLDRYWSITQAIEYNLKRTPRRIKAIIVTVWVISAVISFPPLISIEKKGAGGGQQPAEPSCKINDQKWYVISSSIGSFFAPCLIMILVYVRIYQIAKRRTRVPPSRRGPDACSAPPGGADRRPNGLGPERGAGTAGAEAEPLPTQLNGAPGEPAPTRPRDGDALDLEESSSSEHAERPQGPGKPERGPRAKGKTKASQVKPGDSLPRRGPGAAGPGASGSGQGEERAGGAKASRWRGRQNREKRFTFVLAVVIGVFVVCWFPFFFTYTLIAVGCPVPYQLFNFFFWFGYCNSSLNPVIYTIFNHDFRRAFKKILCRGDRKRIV

Chain of Nischarin (Q4G017 whole entry): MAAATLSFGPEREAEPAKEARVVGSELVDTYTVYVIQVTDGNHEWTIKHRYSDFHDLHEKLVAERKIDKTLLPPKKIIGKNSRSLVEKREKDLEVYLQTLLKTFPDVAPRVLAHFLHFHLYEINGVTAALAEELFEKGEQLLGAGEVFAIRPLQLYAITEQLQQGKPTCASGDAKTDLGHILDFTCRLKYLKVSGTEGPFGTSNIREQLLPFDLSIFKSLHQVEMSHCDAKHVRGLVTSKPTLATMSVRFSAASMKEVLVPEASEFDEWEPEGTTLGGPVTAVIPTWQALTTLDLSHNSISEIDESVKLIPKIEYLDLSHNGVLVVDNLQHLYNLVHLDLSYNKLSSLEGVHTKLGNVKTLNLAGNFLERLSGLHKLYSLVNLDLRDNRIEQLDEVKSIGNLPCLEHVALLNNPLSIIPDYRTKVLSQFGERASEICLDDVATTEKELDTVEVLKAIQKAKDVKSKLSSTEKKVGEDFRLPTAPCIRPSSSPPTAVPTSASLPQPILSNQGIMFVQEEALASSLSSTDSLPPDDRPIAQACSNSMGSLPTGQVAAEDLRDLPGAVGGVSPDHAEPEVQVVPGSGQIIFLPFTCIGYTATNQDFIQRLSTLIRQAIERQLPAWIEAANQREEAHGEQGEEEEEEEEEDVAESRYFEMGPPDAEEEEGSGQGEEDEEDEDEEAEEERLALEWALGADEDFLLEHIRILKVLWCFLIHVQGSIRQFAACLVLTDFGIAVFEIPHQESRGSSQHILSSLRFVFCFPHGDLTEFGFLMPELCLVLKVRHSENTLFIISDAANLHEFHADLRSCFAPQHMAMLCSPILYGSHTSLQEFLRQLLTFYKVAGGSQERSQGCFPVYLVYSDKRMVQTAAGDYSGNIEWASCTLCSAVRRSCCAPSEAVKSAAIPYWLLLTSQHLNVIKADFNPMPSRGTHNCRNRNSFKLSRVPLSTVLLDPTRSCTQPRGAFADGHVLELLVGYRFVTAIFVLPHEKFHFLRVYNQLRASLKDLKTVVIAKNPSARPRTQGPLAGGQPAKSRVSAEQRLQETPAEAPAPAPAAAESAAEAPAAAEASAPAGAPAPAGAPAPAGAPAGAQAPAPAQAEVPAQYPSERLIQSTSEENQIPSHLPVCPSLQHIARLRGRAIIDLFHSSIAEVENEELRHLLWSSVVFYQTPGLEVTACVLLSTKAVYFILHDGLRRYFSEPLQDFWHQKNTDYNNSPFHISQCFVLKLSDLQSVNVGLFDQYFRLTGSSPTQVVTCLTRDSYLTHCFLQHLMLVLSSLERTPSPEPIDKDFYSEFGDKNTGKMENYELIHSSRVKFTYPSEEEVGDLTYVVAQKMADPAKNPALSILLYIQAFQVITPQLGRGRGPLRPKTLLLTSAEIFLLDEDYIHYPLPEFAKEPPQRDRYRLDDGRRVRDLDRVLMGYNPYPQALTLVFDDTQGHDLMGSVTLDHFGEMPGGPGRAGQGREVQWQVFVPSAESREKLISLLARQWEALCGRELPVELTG

Row | SMILES | Emax [1] | IC50 (Nischarin) | Ki [2] | EC50 [3] | Ki [4]
1 | Cl.Clc1cccc2cnn(CC3=NCCN3)c12 | 7.4% | 0.856 µM | 0.554 µM | 16.6 µM | 6.4 nM
2 | Cc1cccc2cnn(CC3=NCCN3)c12.Cl | 6.3% | 96.4 µM | 6.84 µM | 17.4 µM | 607 nM
3 | Cl.c1ccc2c(c1)cnn2CC1=NCCN1 | 6.3% | 19.4 µM | 42.2 µM | 4.5 µM | 18.5 nM
